These results are taken from ChEMBL document CHEMBL3994584, “Identification of novel fluorescent probes preventing PrPSc replication in prion diseases” (Eur J Med Chem, 2017).

The nature of this assay: Antiprion activity against mouse prion protein RML infected mouse ScN2a cells assessed as reduction in proteinase K-resistant PrPSc level incubated for 5 days followed by proteinase K digestion by Western blot method. Conditions: 120 h. In outline: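 RML-infected ScN2a cells were treated with 0.1, 1 and 10 μM for 5 days, with DMSO ≤0.1% final. Lysates (500 μg protein) were digested with 10 μg PK for 1 h at 37 °C, stopped with 2 mM PMSF and ultracentrifuged. Pellets were run on SDS-PAGE and immunoblotted with anti-PrP Fab W226, with ECL detection. Densitometry gave PK-resistant PrPSc over total PrP, with untreated set to 100%. Three independent experiments.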
(A western blot detects proteins with antibodies after separation by electrophoresis.)

Turning to `Cc1ccc(Nc2nc(-c3ccc(-c4ccccn4)s3)cs2)nc1`, the EC50 (read-out: EC50) was 1230 nM and the EC50 (read-out: pEC50 (converted)) was 1230 nM.

As to `O=C(Nc1nc(-c2ccc(-c3ccncc3)cc2)cs1)C1CC1`, the EC50 by setting is: (read-out: EC50) 173 nM; (read-out: pEC50 (converted)) 174 nM.

For `COCCOc1cc(-c2ccc(-c3csc(Nc4cccc(C)n4)n3)cc2)ccn1`, the EC50 is 153 nM (read-out: EC50) and 155 nM (read-out: pEC50 (converted)).

Take `COCCOc1ccc(-c2ccc(-c3csc(Nc4cccc(C)n4)n3)cc2)cn1`: the EC50 is 137 nM (read-out: EC50) and 138 nM (read-out: pEC50 (converted)).

Consider `COc1ccc(-c2csc(Nc3ccc4ccccc4c3)n2)cc1OC`, for which the EC50 is, setting by setting: (read-out: EC50) 390 nM; (read-out: pEC50 (converted)) 389 nM.

In the case of `COc1ccc(-c2csc(Nc3cccc(C)n3)n2)cc1OC`, the EC50 reads like this: (read-out: EC50) 3010 nM; (read-out: pEC50 (converted)) 3020 nM.

Take `Cc1cccc(Nc2nc(-c3ccc(-c4cc[n+]([O-])cc4)cc3)cs2)n1`: the EC50 was 559 nM (read-out: EC50) and 562 nM (read-out: pEC50 (converted)).

Turning to `Cc1ccc(Nc2nc(-c3cc(-c4ccccc4)no3)cs2)nc1`, the EC50 runs as follows: (read-out: EC50) 940 nM; (read-out: pEC50 (converted)) 933 nM.

`Cc1cccc(Nc2nc(-c3ccc(-c4ccnc(OC(C)C)c4)cc3)cs2)n1`: the EC50 is, setting by setting: (read-out: EC50) 2840 nM; (read-out: pEC50 (converted)) 2820 nM.

On to `COc1ccc(-c2csc(N(C(C)=O)c3ccc4ccccc4n3)n2)cc1OC`, for which the EC50 is 81 nM (read-out: EC50) and 81.3 nM (read-out: pEC50 (converted)).

Regarding `COc1ccc(-c2csc(Nc3ccccc3)n2)cc1OC`, the EC50 was 8200 nM (read-out: EC50) and 8130 nM (read-out: pEC50 (converted)).

For `CN(C)c1ccncc1-c1ccc(-c2csc(NC(=O)C3CC3)n2)cc1`, the EC50 (read-out: EC50) stood at 109 nM and the EC50 (read-out: pEC50 (converted)) was 110 nM.

Turning to `Cc1cccc(Nc2nc(-c3ccc(-c4ccncc4C)cc3)cs2)n1`, the EC50 reads like this: (read-out: EC50) 618 nM; (read-out: pEC50 (converted)) 617 nM.

For `COc1ccc(-c2csc(Nc3cccnc3)n2)cc1OC`, the EC50 was 28000 nM (read-out: EC50) and 28200 nM (read-out: pEC50 (converted)).

Regarding `Cc1cccc(Nc2nc(-c3ccc(-c4ccnn4C)cc3)cs2)n1`, the EC50 (read-out: EC50) worked out at 89 nM and the EC50 (read-out: pEC50 (converted)) was 89.1 nM.

Regarding `COc1ccc(Nc2nc(-c3cc(-c4ccccc4)no3)cs2)nc1`, the EC50 is 230 nM (read-out: EC50) and 229 nM (read-out: pEC50 (converted)).

As to `COCCOc1cc(-c2ccc(-c3csc(NC(=O)C4CC4)n3)cc2)ccn1`, the EC50 (read-out: EC50) was determined as 1320 nM and the EC50 (read-out: pEC50 (converted)) was 1320 nM.

Turning to `Cc1ccc(Nc2nc(-c3ccncc3)cs2)nc1`, the EC50 by setting is: (read-out: EC50) 1570 nM; (read-out: pEC50 (converted)) 1580 nM.

Turning to `CN1CCN(c2cc(-c3ccc(-c4csc(NC(=O)C5CC5)n4)cc3)ccn2)CC1`, the EC50 is 682 nM (read-out: EC50) and 676 nM (read-out: pEC50 (converted)).

`Cc1cccc(Nc2nc(-c3cc4ccccc4o3)cs2)n1`: the EC50 (read-out: EC50) is 1460 nM and the EC50 (read-out: pEC50 (converted)) is 1450 nM.

Turning to `COc1ccc(-c2csc(Nc3ccncc3)n2)cc1OC`, the EC50 (read-out: EC50) is 6380 nM and the EC50 (read-out: pEC50 (converted)) was 6460 nM.

With `c1ccc(-c2cc(-c3csc(Nc4ccncc4)n3)on2)cc1`, the EC50 is 4420 nM (read-out: EC50) and 4470 nM (read-out: pEC50 (converted)).

On to `COc1ccc(-c2csc(Nc3ccc(C)cn3)n2)cc1`, for which the EC50 by setting is: (read-out: EC50) 3030 nM; (read-out: pEC50 (converted)) 3020 nM.

For the compound `c1ccc(-c2cc(-c3csc(Nc4ccccn4)n3)on2)cc1`, the EC50 is 600 nM (read-out: EC50) and 603 nM (read-out: pEC50 (converted)).

Consider `c1ccc(-c2csc(Nc3ccc4ccccc4n3)n2)cc1`, for which the EC50 (read-out: EC50) turned out to be 3080 nM and the EC50 (read-out: pEC50 (converted)) is 3090 nM.

Regarding `O=C(Nc1nc(-c2ccc(-c3ccccc3)cc2)cs1)C1CC1`, the EC50 was 248 nM (read-out: EC50) and 245 nM (read-out: pEC50 (converted)).

As for `c1ccc2nc(Nc3nc(-c4cc5ccccc5o4)cs3)ccc2c1`, the EC50 is, setting by setting: (read-out: EC50) 920 nM; (read-out: pEC50 (converted)) 912 nM.

On to `COc1ccc(-c2csc(Nc3ccc(C)cn3)n2)c(OC)c1`, for which the EC50 was 3130 nM (read-out: EC50) and 3160 nM (read-out: pEC50 (converted)).

For the compound `COc1ccc(-c2csc(Nc3ccccn3)n2)cc1OC`, the EC50 (read-out: EC50) worked out at 1220 nM and the EC50 (read-out: pEC50 (converted)) was 1230 nM.

In the case of `Cc1ccc(Nc2nc(-c3ccccn3)cs2)nc1`, the EC50 is, setting by setting: (read-out: EC50) 860 nM; (read-out: pEC50 (converted)) 851 nM.

For `Oc1ccc(-c2csc(Nc3ccccn3)n2)cc1O`, the EC50 (read-out: EC50) came to 10000 nM and the EC50 (read-out: pEC50 (converted)) is 10000 nM.

Take `Cc1cccc(Nc2nc(-c3ccc(-c4ccncc4)cc3)cs2)n1`: the EC50 reads like this: (read-out: EC50) 87 nM; (read-out: pEC50 (converted)) 87.1 nM.

As for `Cc1ccnc(Nc2nc(-c3ccncc3)cs2)c1`, the EC50 is 4950 nM (read-out: EC50) and 5010 nM (read-out: pEC50 (converted)).

Consider `CN(C)c1cccc(Nc2nc(-c3ccc(-c4ccccc4)cc3)cs2)n1`, for which the EC50 was 699 nM (read-out: EC50) and 692 nM (read-out: pEC50 (converted)).

Turning to `c1ccc2nc(Nc3nc(-c4ccncc4)cs3)ccc2c1`, the EC50 by setting is: (read-out: EC50) 310 nM; (read-out: pEC50 (converted)) 309 nM.

Turning to `COc1ccc(-c2csc(Nc3cnccn3)n2)cc1OC`, the EC50 is 15600 nM (read-out: EC50) and 15500 nM (read-out: pEC50 (converted)).

With `Cc1ccnc(Nc2nc(-c3cc(-c4ccc(Cl)cc4)no3)cs2)c1`, the EC50 by setting is: (read-out: EC50) 850 nM; (read-out: pEC50 (converted)) 851 nM.

Turning to `Cc1cccc(Nc2nc(-c3ccc(-c4ccnc(N(C)C)c4)cc3)cs2)n1`, the EC50 was 123 nM (read-out: EC50) and 123 nM (read-out: pEC50 (converted)).

On to `COc1ccc(-c2csc(NC(=O)c3ccc4ccccc4n3)n2)cc1OC`, for which the EC50 is, setting by setting: (read-out: EC50) 8180 nM; (read-out: pEC50 (converted)) 8130 nM.

`Cc1cccc(Nc2nc(-c3ccc(O)c(O)c3)cs2)n1`: the EC50 by setting is: (read-out: EC50) 2500 nM; (read-out: pEC50 (converted)) 2510 nM.

As to `Cc1cccc(Nc2nc(-c3ccc(-c4ccc(N(C)C)nc4)cc3)cs2)n1`, the EC50 by setting is: (read-out: EC50) 69 nM; (read-out: pEC50 (converted)) 69.2 nM.

Consider `O=C(CN1CCCC1)Nc1ccc(Cc2ccc(NC(=O)CN3CCCC3)cc2)cc1`, for which the EC50 was 1350 nM (read-out: EC50) and 1350 nM (read-out: pEC50 (converted)).

Regarding `Cc1ccc(Nc2nc3c(s2)Cc2ccccc2-3)nc1`, the EC50 by setting is: (read-out: EC50) 2440 nM; (read-out: pEC50 (converted)) 2450 nM.

Turning to `Cc1cccc(Nc2nc(-c3ccc(-c4ccccc4)cc3)cs2)n1`, the EC50 runs as follows: (read-out: EC50) 2290 nM; (read-out: pEC50 (converted)) 1260 nM.

Turning to `COc1ccc(-c2csc(Nc3ccc(C(F)(F)F)cn3)n2)cc1OC`, the EC50 is, setting by setting: (read-out: EC50) 2530 nM; (read-out: pEC50 (converted)) 2510 nM.

In the case of `Cc1cccc(Nc2nc(-c3ccc(O)cc3O)cs2)n1`, the EC50 (read-out: EC50) worked out at 3900 nM and the EC50 (read-out: pEC50 (converted)) is 3890 nM.

Take `Cc1ccc(Nc2nc(-c3ccccc3)cs2)nc1`: the EC50 by setting is: (read-out: EC50) 7880 nM; (read-out: pEC50 (converted)) 7940 nM.

`COc1ccc(-c2ccc(-c3csc(Nc4cccc(C)n4)n3)cc2)cn1`: the EC50 by setting is: (read-out: EC50) 140 nM; (read-out: pEC50 (converted)) 141 nM.

On to `Cc1cccc(Nc2nc(-c3ccc(-c4ccc(N5CCN(C)CC5)nc4)cc3)cs2)n1`, for which the EC50 is, setting by setting: (read-out: EC50) 96 nM; (read-out: pEC50 (converted)) 95.5 nM.

For the compound `Cc1cccc(Nc2nc(-c3ccc(-c4ccnc(N5CCN(C)CC5)c4)cc3)cs2)n1`, the EC50 reads like this: (read-out: EC50) 759 nM; (read-out: pEC50 (converted)) 759 nM.

On to `Cc1ccc(Nc2nc(-c3cccc(C#N)c3)cs2)nc1`, for which the EC50 by setting is: (read-out: EC50) 2290 nM; (read-out: pEC50 (converted)) 2290 nM.

As to `COc1cc2c(cc1OC)-c1nc(Nc3ccc(C)cn3)sc1C2`, the EC50 reads like this: (read-out: EC50) 5590 nM; (read-out: pEC50 (converted)) 5620 nM.

Take `FC(F)(F)c1csc(Nc2ccc3ccccc3n2)n1`: the EC50 is 8660 nM (read-out: EC50) and 8710 nM (read-out: pEC50 (converted)).

On to `Cc1cccc(Nc2nc(-c3ccc(N4CCN(C)CC4)cc3)cs2)n1`, for which the EC50 (read-out: EC50) was determined as 840 nM and the EC50 (read-out: pEC50 (converted)) was 832 nM.
